The results in this text go back to ChEMBL document CHEMBL1649178, “Penetration of moxifloxacin into bone evaluated by Monte Carlo simulation” (Antimicrob Agents Chemother, 2009).

Data set [1] in a line: fAUC/MIC in osteomyelitis patient cortical bone at 400 mg, po administered for every 24 hrs at PKPD breakpoint at 0.25 mg/liter. It is filed as functional. A digest of the protocol: (§1)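 PKPD targets were derived by reverse engineering from success rates in clinical osteomyelitis studies, the expected AUCs at the doses used there, and published MIC distributions. Bone targets (total drug) use a ciprofloxacin bone/serum AUC ratio of 0.63. Concentration profiles were simulated for 10,000 patients given 400 mg orally q24h at steady state, without residual error, with serum protein binding assumed at 50%.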

The nature of data set [2]: fAUC/MIC in osteomyelitis patient cancellous bone at 400 mg, po administered for every 24 hrs at PKPD breakpoint at 0.25 mg/liter. It is filed as functional. A digest of the protocol: as §1
The nature of data set [3]: fAUC/MIC in osteomyelitis patient serum at 400 mg, po administered for every 24 hrs at PKPD breakpoint at 1 mg/liter. Format: functional. A digest of the protocol: as §1
Data set [4] can be described thus: fAUC/MIC in osteomyelitis patient cortical bone at 400 mg, po administered for every 24 hrs at PKPD breakpoint at 1 mg/liter. Format: functional. In outline: as §1
A short description of data set [5]: fAUC/MIC in osteomyelitis patient cancellous bone at 400 mg, po administered for every 24 hrs at PKPD breakpoint at 1 mg/liter. Format: functional. In outline: as §1
The next data set deals with Staphylococcus aureus. As to the kind of experiment: Antimicrobial activity against Staphylococcus aureus.
Data set [6] is described as follows: fAUC/MIC in osteomyelitis patient serum at 400 mg, po administered for every 24 hrs at PKPD breakpoint at 0.375 mg/liter. Format: functional. A digest of the protocol:
as §1

Data set [7] in a line: fAUC/MIC in osteomyelitis patient cortical bone at 400 mg, po administered for every 24 hrs at PKPD breakpoint at 0.5 mg/liter. It is filed as functional. In outline:
as §1

Data set [8] can be described thus: fAUC/MIC in osteomyelitis patient cancellous bone at 400 mg, po administered for every 24 hrs at PKPD breakpoint at 0.375 mg/liter. Format: functional. In outline:
as §1

Data set [9] is described as follows: fAUC/MIC in osteomyelitis patient serum at 400 mg, po administered for every 24 hrs at PKPD breakpoint at 0.19 mg/liter. It is filed as functional. In outline:
as §1

The nature of data set [10]: Drug level in osteomyelitis patient cortical bone at 400 mg, po administered for every 24 hrs. Conditions: human, in vivo. Format: ADME, organism-based, Bone element.
Data set [11] in a line: Drug level in osteomyelitis patient cancellous bone at 400 mg, po administered for every 24 hrs. Format: ADME, organism-based. Conditions: human, in vivo.

In brackets after ≈: the same amount, converted by molar mass.

Broadly, the MIC90 is the lowest concentration that inhibits either 90% of growth or 90% of the strains tested, depending on the study. Regarding `COc1c(N2C[C@@H]3CCCN[C@@H]3C2)c(F)cc2c(=O)c(C(=O)O)cn(C3CC3)c12` [MOXIFLOXACIN], the fAUC/MIC was found to be 55 in [1]; 55 in data set [2]; 15 in [3]; 13 in data set [4]; 13 in [5]; 40 in [6]. Besides, the fAUC/MIC came to 33 in data set [7], 33 in data set [8] and 66 in data set [9]. The same molecule registered an MIC90 in the data set with Staphylococcus aureus of 0.125 µg/mL (≈ 0.311 µM). Besides, the figures for the Drug uptake in data set [10] and in data set [11] were 80% and 78%, respectively.
